Source: PubChem (several laboratories)
RORa activator – RORA (human) activation | P35398 | CHO-K1 Gal4-RORA LBD luciferase reporter, luminescence; percent increase over mock-subtracted basal signal | activation, % at 10 µM | 65,000 compounds, 1.5% hits | AID 560;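 active = activation above the mean of all tested compounds plus 3 SD, cut at about 49% in these data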;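 also: 0% = DMSO-treated RORA cells and 100% = added signal equal to DMSO minus mock-transfected cells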
WNV NS2B-NS3 inh – inhibitors of West Nile virus NS2B-NS3 protease | WNV NS2B-NS3 protease, fluorogenic substrate Ex360/Em465; hits give low values | z-score (test concentration not listed) | 65,000 compounds, 0.18% hits; in the data active = z-score below about -3
Target sequence (P06935 1371-1501 limits assumed): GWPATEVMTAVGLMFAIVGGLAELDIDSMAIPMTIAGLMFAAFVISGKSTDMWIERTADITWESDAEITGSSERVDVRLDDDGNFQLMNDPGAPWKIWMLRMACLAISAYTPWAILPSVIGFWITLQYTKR
Target sequence (P06935 1502-1679 limits assumed): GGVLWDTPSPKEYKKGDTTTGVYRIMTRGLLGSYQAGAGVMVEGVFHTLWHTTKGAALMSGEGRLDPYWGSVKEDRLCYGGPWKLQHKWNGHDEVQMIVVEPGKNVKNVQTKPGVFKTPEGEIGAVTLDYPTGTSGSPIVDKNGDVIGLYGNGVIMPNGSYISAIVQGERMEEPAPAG
MT1-MMP txn act – activates MT1-MMP transcription; activation factor at 10 µM; 86,000 compounds, 0.16% hits; HT1080 MT1-MMP promoter luciferase reporter, luminescence, overnight; hits give high values; AID 750;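 active = activation factor of at least 2 for MT1-MMP transcription at 10 µM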
SF-1 act – activators of human nuclear receptor SF-1; Q13285; CHO-K1 Gal4-SF-1 LBD luciferase reporter; % increase over DMSO SF-1-specific signal; activation, % at 10 µM; 65,000 compounds, 1.9% hits;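 active = activation above the mean activation of all tested compounds plus 3 SD, cut at about 50% in these data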
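System: CHO-K1 cells with Gal4–hSF-1 LBD chimera plus Gal4-driven luciferase; quantity: 4,000 CHO-K1 cells per well; compound: one dose, 10 µM compound, 1% DMSO; times: 20 h compound treatment, 37 °C; measured by: SteadyLite luciferase luminescence; read-out: percent activation versus DMSO; benchmarks: DMSO and mock-transfected background; replicates: one test per compound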
MMP13 inh – MMP13 (human) collagenase inhibition; P45452; MMP-13 fTHP FRET cleavage, Mca fluorescence; inhibition, % at 4 µM; 65,000 compounds, 0.07% hits; AID 570;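 active = inhibition above the mean of compound-free control plate wells plus 3 SD, cut at about 14% in these data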;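 also: 0% = DMSO wells and 100% = wells with reference MMP-13 inhibitor after basal subtraction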
Active calls of the source: *; nt = no result given. Sampled rows, rich in hits. Any-hit rate of the full collection: about 2.3%.

SMILES	RORa activator	WNV NS2B-NS3 inh	MT1-MMP txn act	SF-1 act	MMP13 inh
CC(=O)Nc1ccc(Nc2nc(C)nc3c2oc2ccccc23)cc1	-3.4	0.02	1	0.5	-5.4
CCc1cc2c(NCC3CCCO3)nc(C)nc2s1 (stereo unspecified)	nt	nt	1.1	nt	nt
Brc1ccc(-c2cn3cccnc3n2)cc1	53.0*	-0.56	1.6	37.9	-204.1
Cc1ccc(C(=O)Nc2sc3c(c2C#N)CCCCC3)cc1C	nt	nt	2.3*	nt	nt
COc1ccccc1NC(=O)CCC(=O)O	-15.9	-0.02	nt	-1.3	0.3
C1CCN(c2nc3nonc3nc2N2CCCCC2)CC1	18.7	-0.61	1.2	-13.3	0.0
O=C(NCCc1c[nH]c2ccccc12)c1cnc2n(c1=O)CCS2	59.9*	1.52	1.5	48.4	1.9
c1ccc2oc(SCc3cn4ccccc4n3)nc2c1	58.1*	-0.35	0.9	19.9	-1.3
COc1cc(NC(=O)CC(C)C)ccc1NC(=O)c1ccco1	79.8*	0.13	1.3	44.1	2.8
CN1/C(=C/C2CC(=O)N(c3ccc([N+](=O)[O-])cc3)C2=O)C(C)(C)c2ccccc21 (stereo unspecified)	nt	nt	1	nt	nt
CN1CCN(S(=O)(=O)c2ccc(Br)s2)CC1	62.7*	0.15	1.3	-24.0	-3.4
Cc1cc(=O)[nH]c(S/C=C/c2ccccc2)n1	30.9	-0.34	1.2	9.0	1.3
c1ccc2[nH]c(SCc3ccc(-c4nnco4)cc3)nc2c1	31.3	0.84	1.2	19.3	1.6
CN(C)c1ccc(-c2ccccc2)nn1	55.6*	-0.42	1.2	26.5	1.9
c1csc(CSc2nc3ccccc3s2)c1	44.6	0.2	1.7	52.2*	2.0
CCCc1nc(Nc2nc3ccccc3o2)nc(C)c1C(=O)OCC	49.2*	-0.18	0.7	80.7*	-1.6
COc1ccc(Nc2ncnc3c2cnn3-c2cccc(C)c2)cc1OC	6.9	-0.45	1.1	-2.6	0.8
CC(C)Oc1cc(O)c2c(=O)c(-c3ccc(O)cc3)coc2c1	45.7	-0.31	1	58.3*	0.7
CCOc1cccc(C(=O)NC2CCCCC2)c1	31.0	0.35	1.4	52.0*	2.6
COc1ccc(OCC(O)COc2ccc(C(=O)O)cc2)cc1 (stereo unspecified)	16.9	-1.21	1	11.2	-5.4
Cc1noc(C)c1CSc1ncnc2ccccc12	-6.9	-0.59	1.2	-8.4	5.2
O=C(CCNS(=O)(=O)c1cccs1)N1CCCCCC1	31.7	-0.07	1.7	59.9*	6.5
N#CCCn1cc(/C=N/O)c(-c2ccc(Cl)cc2)n1	nt	nt	1.1	nt	nt
O=C(c1coc2ccccc2c1=O)N1CCN(c2cccc(C(F)(F)F)c2)CC1	-17.5	-0.66	1	-10.8	4.0
CCC(C)(C)n1nnnc1C(c1ccc2ncccc2c1)N1CCN2CCCC2C1 (stereo unspecified)	1.7	-0.44	1.1	1.1	-2.8
SMILES	RORa activator	WNV NS2B-NS3 inh	MT1-MMP txn act	SF-1 act	MMP13 inh
CNc1sc(C(=O)c2ccccc2F)c(N)c1-c1nc2ccccc2s1	nt	nt	2.1*	nt	nt
CCCC(=O)Nc1ccc(NC(=O)C23CC4CC(CC(C4)C2)C3)cn1	-6.5	-4.83*	1.5	-1.1	1.1
O=C1CC(N2CCN(c3nc4ccccc4s3)CC2)C(=O)N1Cc1cccs1 (stereo unspecified)	-3.9	-0.88	1.3	12.0	7.7
c1ccc(-c2ccccc2-n2cnnn2)cc1	8.9	-0.76	1.1	-20.6	5.3
COc1cc(-n2nc(C)c3c2OC(N)=C(C#N)C3c2ccccc2)c(Cl)c(Br)c1O (stereo unspecified)	-25.8	0.08	1	-9.8	16.0*
COc1ccc(OCc2ccc(C(=O)O)cc2)cc1	16.6	1.25	1.3	63.7*	3.0
Oc1ccccc1C1=Nc2nc3ccccc3n2C(c2ccccc2)C1 (stereo unspecified)	80.8*	0.18	1.3	42.0	-17.2
CSC(=NC1CCCCC1)NS(=O)(=O)c1ccccc1	-3.9	2.93	1.1	-9.1	4.6
c1cnc2c(OCc3nc4ccccc4[nH]3)cccc2c1	82.3*	-0.33	1.2	65.1*	-1.9
O=C1COc2ccc(OCc3ccc(F)cc3)cc21	78.3*	0.31	1.3	7.9	0.9
CC(=O)Nc1ccc2nc(-c3ccccn3)[nH]c2c1	65.0*	-1.29	1.3	47.5	-33.5
COc1ccc(CC(=O)NCc2cccs2)cc1OC	nt	nt	1.1	nt	nt
COc1cccc(C(=O)Nc2cccc(NC(C)=O)c2)c1	25.4	1.04	1.2	15.8	-1.4
CCN(CC)CCNC(=O)c1c(C)oc2cc(Br)c(OC)cc12	8.4	-0.00317	1.2	7.9	-3.3
O=C(Nc1cccc(F)c1)Nc1ccccn1	61.3*	-0.07	nt	61.6*	-1.1
O=C(Nc1cnc2sccn2c1=O)c1ccccc1Cl	28.8	-1.36	1.2	52.0*	6.2
O=C(c1cccs1)N1CCn2c1nc1ccccc12	36.8	-0.62	1.5	53.2*	-0.5
Cc1onc(-c2ccccc2)c1C(=O)Nc1sc2c(c1C#N)CCC2	16.3	1.29	1.1	24.0	-0.5
COc1cc(SC)ccc1C(=O)Nc1ccccc1C#N	25.6	-0.99	1.6	59.6*	3.2
CC(C)(C)C(=O)Nc1cccc(-c2nnc(-c3cccc(NC(=O)C(C)(C)C)c3)o2)c1	nt	nt	1.1	nt	nt
COc1cccc(/C=C2/CN(C)CC3=C2OC(N)=C(C#N)C3c2cccc(OC)c2)c1 (stereo unspecified)	-3.3	0.53	1	-7.6	2.2
CC1CCC(NC(=O)Cn2ncc3ccccc32)CC1 (stereo unspecified)	34.0	0.05	1.6	52.0*	2.4
CCc1sc(C(=O)NC2CCN(C)CC2)cc1Br	-21.3	0.98	1.2	-6.6	3.2
CCOC(=O)c1c(C)noc1CP(=O)(c1ccccc1)c1ccccc1	-3.8	-0.61	1.1	6.4	-10.1
CNS(=O)(=O)c1cccc(C(=O)OCc2cc(Cl)cc3c2OCOC3)c1	-32.8	-1.59	1.1	-11.7	-2.0
SMILES	RORa activator	WNV NS2B-NS3 inh	MT1-MMP txn act	SF-1 act	MMP13 inh
Cc1cccc(NC(=O)c2cnc3sccn3c2=O)c1C	74.4*	-0.78	1.5	45.3	6.8
C=CCn1c(N)c(C(=O)NCC2CCCO2)c2nc3ccccc3nc21 (stereo unspecified)	20.7	0.92	1	-9.8	-170.4
CCN(CC)S(=O)(=O)c1cccc(C(=O)Nc2ccc(Cl)cn2)c1	9.7	0.3	1.3	27.4	4.9
O=S(=O)(NCCSc1nnnn1-c1ccccc1)c1cccs1	22.1	1.92	1.3	54.1*	2.8
Cc1cccc(-n2ncc3c(Nc4ccc(F)cc4)ncnc32)c1	64.0*	-0.16	1	74.4*	-2.4
Cc1ccc(NC(=O)C2CCN(S(=O)(=O)c3cccc4nonc34)CC2)nc1	19.0	-4.84*	1.2	14.7	0.7
CCOc1ccc(NC(=O)CN(c2ccc(OC)cc2)S(C)(=O)=O)cc1	76.6*	0.39	1.6	25.8	2.8
Cn1c(=O)c2c(-c3ccncc3)c3c(nc2n(C)c1=O)-c1ccccc1C3=O	12.9	0.33	1.1	8.9	-3.9
CCCc1cc2c(=O)c(-c3ccccn3)coc2cc1OC	53.8*	0.58	1.6	76.5*	-1.6
c1cnc(Oc2ccc(-c3nnco3)cc2)cn1	13.1	0.89	1.1	-14.0	-3.5
c1ccn2c(SCc3cn4ccsc4n3)nnc2c1	60.6*	-0.25	1.6	70.7*	-0.1
N#Cc1c(NC(=O)c2cc(C3CC3)on2)sc2c1CCC2	25.8	-1.11	1.1	80.0*	4.1
